Measurements taken from PubChem BioAssay AID504823 (Southern Research Specialized Biocontainment Screening …, 2011).

test system: HEp-2 RSV Long CPE inhibition, luminescence viability; test: RSV-infected HEp-2 viability protection – cell-based, RSV Long, synthesized compounds, set 9, dose response (AID 504823)
Outline: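 System: RSV Long-infected HEp-2 cells; Reagent: RSV Long, MOI 0.45; Incubation: virus and compound exposure of 6 days at 37 °C; Detection: luminescence measure of cell viability reflecting viral cytopathic effect; Measure: % CPE inhibition scaled to cell-only and virus-only wells, IC50 by 4-parameter fit; Replication: triplicate.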

Row | Compound | IC50 [nM]
1 | Cc1ccc(C)c(NC(=O)[C@@H]2CCCN2S(=O)(=O)c2cccc3cccnc23)c1 | 3200
2 | COCCCNC(=O)c1ccc(Cn2c(=O)c3ccccc3n(Cc3ccc(Br)cc3)c2=O)cc1 | < 1200
3 | COCCCNC(=O)c1ccc(Cn2c(=O)c3ccccc3n(Cc3ccc(C(F)(F)F)cc3)c2=O)cc1 | < 1200
4 | COCCCNC(=O)c1ccc(Cn2c(=O)c3ccccc3n(Cc3ccc(OC)cc3)c2=O)cc1 | 2400
5 | COc1ccccc1CNC(=O)C1CCN(S(=O)(=O)c2cccc3nonc23)CC1 | 2900
6 | COCCCNC(=O)c1ccc(Cn2c(=O)c3ccccc3n(Cc3ccc4nonc4c3)c2=O)cc1 | 5600
7 | COCCCNC(=O)c1ccc(Cn2c(=O)c3ccccc3n(Cc3ccc([N+](=O)[O-])cc3)c2=O)cc1 | < 1200
8 | COCCCNC(=O)c1ccc(Cn2c(=O)c3ccccc3n(Cc3ccc(C)c(C(F)(F)F)c3)c2=O)cc1 | < 1200
9 | COCCCNC(=O)c1ccc(Cn2c(=O)c3ccccc3n(Cc3ccc(Cl)cc3)c2=O)cc1 | < 1200
